Data set [1] has as its system HUVEC. The data set is described as follows: Binding affinity to NPC1/VDAC1 in HUVEC assessed as reduction in mTOR phosphorylation at Ser2481 residue up to 1 uM after 24 hrs Western blot analysis. It is filed as cell-based. The conditions noted are these: Homo sapiens. The essentials:
(§1)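 HUVEC treated with 0.01, 0.03, 0.1, 0.3 or 1 μM drug, or DMSO, for 24 h. Lysed in RIPA buffer, protein normalized, then run on Western blot: 5% BSA block 1 h, primary antibody overnight at 4 °C, secondary 1 h, chemiluminescence imaging. Band gray value and area quantified; mean ± SD of three independent experiments.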

Data set [2] concerns HUVEC. The data set is described as follows: Binding affinity to NPC1/VDAC1 in HUVEC assessed as reduction in mTOR-mediated S6K phosphorylation at Thr389 residue up to 1 uM after 24 hrs Western blot analysis. It is filed as cell-based. The conditions noted are these: Homo sapiens. Summed up:
as §1

For another data set, the target named is Cytochrome P450 3A4 (Homo sapiens, UniProt P08684). Description: Inhibition of human liver microsome CYP3A4 expressed in baculosomes using fluorogenic-DBOMF as substrate preincubated for 10 mins followed by substrate addition and measured after 60 mins by fluorescence based assay. The format is ADME, microsomes. For orientation: Liver microsomes are vesicles of endoplasmic reticulum, rich in cytochrome P450 enzymes.
Chain of Cytochrome P450 3A4 (P08684 whole entry): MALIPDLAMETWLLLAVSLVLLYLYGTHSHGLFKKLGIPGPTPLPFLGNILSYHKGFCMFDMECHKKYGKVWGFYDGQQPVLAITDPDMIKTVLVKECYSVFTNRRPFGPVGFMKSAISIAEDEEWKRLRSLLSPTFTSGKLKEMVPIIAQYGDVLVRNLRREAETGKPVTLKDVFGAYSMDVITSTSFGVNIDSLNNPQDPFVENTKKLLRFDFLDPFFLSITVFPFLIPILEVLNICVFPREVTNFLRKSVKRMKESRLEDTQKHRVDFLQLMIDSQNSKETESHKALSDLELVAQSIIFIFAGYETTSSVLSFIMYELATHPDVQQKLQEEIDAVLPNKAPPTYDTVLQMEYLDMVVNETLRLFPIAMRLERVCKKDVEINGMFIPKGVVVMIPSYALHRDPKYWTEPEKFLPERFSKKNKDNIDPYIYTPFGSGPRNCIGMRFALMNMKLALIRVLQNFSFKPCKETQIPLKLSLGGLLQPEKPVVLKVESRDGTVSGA

The target in data set [3] is Non-selective voltage-gated ion channel VDAC1 (Homo sapiens) (UniProt P21796). Description: Binding affinity to VDAC1 (unknown origin) at 10 uM using itraconazole as probe by photoaffinity probe competitor assay.
Chain of Non-selective voltage-gated ion channel VDAC1 (Homo sapiens) (P21796 whole entry): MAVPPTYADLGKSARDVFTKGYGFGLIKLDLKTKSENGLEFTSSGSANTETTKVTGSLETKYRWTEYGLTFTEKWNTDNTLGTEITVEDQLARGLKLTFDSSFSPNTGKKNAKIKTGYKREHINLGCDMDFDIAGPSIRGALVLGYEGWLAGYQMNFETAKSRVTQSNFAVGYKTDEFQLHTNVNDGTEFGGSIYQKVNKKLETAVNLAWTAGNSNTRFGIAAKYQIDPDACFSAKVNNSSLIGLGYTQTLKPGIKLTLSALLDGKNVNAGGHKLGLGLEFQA
Data set [4] has the same target. The data set is described as follows: Binding affinity to VDAC1 in HUVEC assessed as AMPK phosphorylation at Thr172 residue after 24 hrs by Western blot analysis. It is filed as cell-based. For orientation: Immunoblotting shows a protein as a band on a membrane.
Data set [5] deals with T1, NPC intracellular cholesterol transporter 1 (Homo sapiens) (UniProt O15118).
T1 sequence (whole entry): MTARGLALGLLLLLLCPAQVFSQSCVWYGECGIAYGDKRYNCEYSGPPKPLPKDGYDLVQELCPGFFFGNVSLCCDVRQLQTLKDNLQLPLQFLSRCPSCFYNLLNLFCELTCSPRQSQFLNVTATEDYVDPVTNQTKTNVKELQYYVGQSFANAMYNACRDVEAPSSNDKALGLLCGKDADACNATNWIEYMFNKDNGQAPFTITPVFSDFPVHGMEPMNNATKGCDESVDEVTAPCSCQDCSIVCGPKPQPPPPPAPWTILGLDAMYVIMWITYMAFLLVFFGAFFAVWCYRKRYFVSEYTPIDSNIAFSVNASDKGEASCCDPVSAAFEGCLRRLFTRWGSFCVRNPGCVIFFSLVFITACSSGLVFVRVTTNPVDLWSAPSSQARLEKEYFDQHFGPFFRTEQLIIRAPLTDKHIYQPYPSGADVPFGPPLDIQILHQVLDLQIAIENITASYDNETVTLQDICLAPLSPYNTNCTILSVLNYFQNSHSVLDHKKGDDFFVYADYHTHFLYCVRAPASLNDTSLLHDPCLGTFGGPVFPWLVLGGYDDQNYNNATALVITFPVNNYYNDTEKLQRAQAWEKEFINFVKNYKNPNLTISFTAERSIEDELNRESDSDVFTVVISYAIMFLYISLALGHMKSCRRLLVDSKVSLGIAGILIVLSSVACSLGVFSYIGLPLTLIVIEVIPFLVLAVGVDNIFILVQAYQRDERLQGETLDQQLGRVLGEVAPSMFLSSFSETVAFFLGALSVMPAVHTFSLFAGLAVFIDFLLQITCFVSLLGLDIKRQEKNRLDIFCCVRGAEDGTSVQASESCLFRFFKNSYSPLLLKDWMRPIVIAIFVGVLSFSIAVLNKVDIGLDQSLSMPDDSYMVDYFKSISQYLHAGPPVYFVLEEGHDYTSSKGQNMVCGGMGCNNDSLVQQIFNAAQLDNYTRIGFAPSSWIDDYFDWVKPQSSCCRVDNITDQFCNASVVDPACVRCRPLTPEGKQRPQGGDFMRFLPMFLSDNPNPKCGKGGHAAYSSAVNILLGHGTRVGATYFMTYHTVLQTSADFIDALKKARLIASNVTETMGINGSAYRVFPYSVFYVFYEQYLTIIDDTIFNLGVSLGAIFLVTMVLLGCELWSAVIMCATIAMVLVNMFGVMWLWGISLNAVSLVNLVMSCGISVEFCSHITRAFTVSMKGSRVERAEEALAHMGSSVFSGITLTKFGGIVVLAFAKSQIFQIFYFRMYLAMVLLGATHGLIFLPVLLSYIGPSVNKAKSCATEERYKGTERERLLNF
Description: Binding affinity to NPC1 in HUVEC assessed as increase in cholesterol accumulation in late endosome/lysosome at 0.2 uM after 14 hrs by filipin staining-based confocal microscopy. It is filed as cell-based. Summed up:
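Methods give HUVEC (2,000) on chamber slides, settled overnight, then 0.1 µM drug or DMSO for 14 h; legend gives 0.2 μM for 24 h. Cells fixed in 4% paraformaldehyde for 15 min, then stained with 50 µg/ml filipin for 1 h in the dark. Imaged by confocal microscopy at 360/460 nm.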

Data set [6] deals with Non-selective voltage-gated ion channel VDAC1 (Homo sapiens) (UniProt P21796). The data set is described as follows: Binding affinity to VDAC1 in HUVEC assessed as ACC1 phosphorylation at Ser79 residue at 0.01 to 1 uM after 24 hrs by Western blot analysis. It is filed as cell-based. Summed up: as §1
Another data set addresses CYP3A4 (Homo sapiens, UniProt P08684). Description: Inhibition of human liver microsome CYP3A4 at 1 uM expressed in baculosomes using fluorogenic-DBOMF as substrate preincubated for 10 mins followed by substrate addition and measured after 60 mins by fluorescence based assay. As to conditions: recombinant CYP3A4 expressed in baculosomes, probe DBOMF (fluorogenic). It is filed as ADME, microsomes. The essentials: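 CYP3A4 baculosomes preincubated with drug at 1 µM for 10 min at 37 °C before Vivid green substrate added. Fluorescence (ex/em 485/520) read 60 min after substrate addition. Percent inhibition set against 10 μM ketoconazole as the 100% control; mean ± SD of three independent experiments run in triplicate.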

This note sets out measurements from ChEMBL document CHEMBL4257594 (J Med Chem, 2018).

Each structure is given as a SMILES string. The source made the active and inactive calls. The rule behind the calls is not given here.

For orientation: EC50 means the concentration that produces a half-maximal response. A higher EC50 goes with weaker potency. For orientation: inhibition means the drop in the measured response relative to a control, in per cent.

Chain of CYP3A4 (P08684 whole entry): as the sequence (P08684 whole entry) above

For `CCC(C)n1ncn(-c2ccc(N3CCN(c4ccc(OC[C@@H]5CO[C@@](Cn6cnnn6)(c6ccc(Cl)cc6Cl)O5)cc4)CC3)cc2)c1=O` (stereo partly drawn), the result (in the data set with HUVEC [1]; with HUVEC [2]; in data set [3]; in data set [5]; in data set [6]) was Active. In addition, the EC50 on Cytochrome P450 3A4 was over 20 µM. Further, the Activity result in data set [4] was “Dose-dependent effect”. The inhibition at 1 h, 1 µM on CYP3A4 came out at 2%.
